Bioassay records (PubChem)
hERG protect – compounds protecting human hERG from proarrhythmic drug block | CHO-hERG, FluxOR thallium flux, dofetilide IC70 present | activation (rescue from dofetilide block), less the hit threshold, % at 10 µM | 310,000 tested, 0.51% active | AID 1511;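 active means activation above the mean of controls blocked by dofetilide plus 5 SD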;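 further: thallium influx through hERG after potassium depolarization seen as dye fluorescence rise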
Target sequence (Q12809 whole entry, looked up): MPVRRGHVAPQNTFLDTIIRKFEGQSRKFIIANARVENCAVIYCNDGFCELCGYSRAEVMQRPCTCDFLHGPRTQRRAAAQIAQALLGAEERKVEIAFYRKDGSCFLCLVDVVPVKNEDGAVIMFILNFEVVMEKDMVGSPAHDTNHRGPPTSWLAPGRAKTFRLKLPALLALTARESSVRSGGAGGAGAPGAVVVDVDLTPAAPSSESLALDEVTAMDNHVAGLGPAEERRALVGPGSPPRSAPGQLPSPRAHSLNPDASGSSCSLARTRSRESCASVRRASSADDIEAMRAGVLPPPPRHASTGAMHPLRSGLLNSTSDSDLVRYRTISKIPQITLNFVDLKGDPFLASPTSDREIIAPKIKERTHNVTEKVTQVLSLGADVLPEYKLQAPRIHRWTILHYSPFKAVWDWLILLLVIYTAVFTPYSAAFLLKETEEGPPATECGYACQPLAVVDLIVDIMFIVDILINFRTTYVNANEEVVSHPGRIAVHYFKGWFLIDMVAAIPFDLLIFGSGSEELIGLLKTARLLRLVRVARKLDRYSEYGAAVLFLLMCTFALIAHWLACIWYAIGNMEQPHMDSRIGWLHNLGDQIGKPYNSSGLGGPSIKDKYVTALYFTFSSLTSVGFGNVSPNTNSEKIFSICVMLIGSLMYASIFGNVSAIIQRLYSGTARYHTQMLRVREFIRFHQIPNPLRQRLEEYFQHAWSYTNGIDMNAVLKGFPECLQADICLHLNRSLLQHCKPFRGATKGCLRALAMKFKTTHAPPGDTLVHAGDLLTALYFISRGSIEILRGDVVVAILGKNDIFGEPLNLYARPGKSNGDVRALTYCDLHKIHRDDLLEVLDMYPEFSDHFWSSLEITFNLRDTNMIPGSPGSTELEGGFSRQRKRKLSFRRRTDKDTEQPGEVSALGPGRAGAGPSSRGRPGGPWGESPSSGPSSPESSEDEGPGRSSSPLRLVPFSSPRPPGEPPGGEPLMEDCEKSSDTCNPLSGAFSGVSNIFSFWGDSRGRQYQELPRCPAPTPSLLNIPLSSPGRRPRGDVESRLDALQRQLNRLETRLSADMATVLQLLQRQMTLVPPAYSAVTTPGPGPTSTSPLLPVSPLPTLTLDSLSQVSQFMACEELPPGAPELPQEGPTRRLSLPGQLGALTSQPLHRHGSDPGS
KCNK3 inh – human KCNK3 channel inhibition, primary screen; O14649; CHO-KCNK3 thallium flux, FluxOR fluorescence; stronger effect = lower value; B-score at 10 µM; 340,000 tested, 0.84% active; AID 602410;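 active means B-score under library mean minus 4 SD, starting fluorescence ratio at most library mean plus 5 SD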;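 further: more negative B-score means stronger inhibition of thallium flux through KCNK3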
KCNQ1 inh – blocks the human KCNQ1 potassium channel; CHO-K1 KCNQ1, FluxOR thallium flux fluorescence; stronger effect = higher value; B-score at 10 µM; 310,000 tested, 1.3% active; AID 2642;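 active means compounds whose thallium flux B-score, printed positive for inhibition, exceeds three library SD while starting fluorescence stays within three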;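 further: channel opened by potassium depolarization with thallium stimulus after 20 min compound exposure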
KCNK9 block – inhibitors of human KCNK9 two-pore domain potassium channel | B-score at 10 µM | HEK293 KCNK9, FluxOR thallium flux fluorescence; stronger effect = lower value | 310,000 tested, 1.2% active | AID 488922;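 active means ratio B-score over 3 SD below the library mean, with starting fluorescence within 5 SD of its mean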;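 further: negative B-score means less thallium flux so channel inhibition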
Kir21 block – inhibitors of mouse Kir2.1 inward-rectifier potassium channel; HEK293-Kir2.1, FluxOR thallium flux fluorescence; stronger effect = lower value; B-score at 10 µM; 310,000 tested, 0.85% active;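 active means fluorescence ratio B-score at or below minus 3 SD of library scores, with starting-brightness B-score within 2 SD, cut at about -4.2 in these data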;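 further: channel flux triggered by added potassium and thallium sulfate stimulus; B-score of peak minus minimum fluorescence over baseline after thallium stimulus; more negative B-score means stronger Kir2.1 block with less thallium influx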
KCNQ1 act – potentiates or activates the human KCNQ1 potassium channel; AID 2648; P51787; B-score at 10 µM; CHO-K1 KCNQ1, thallium flux FluxOR fluorescence; stronger effect = higher value; 310,000 tested, 0.35% active;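 active means fluorescence ratio B-score, a plate-corrected score, at least three library SD, with initial intensity B-score within 5 SD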
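Schedule – 37 °C overnight plating, 90-min dark dye load, 20-min compound pretreatment · System – stable KCNQ1 CHO-K1 line · Probe or stimulus – thallium- and potassium-containing depolarizing buffer · Measured by – kinetic FluxOR fluorescence, 10 s baseline plus 110 s post-stimulus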
KCNK3 inh conf – confirmation of human KCNK3 two-pore domain potassium channel inhibitors | 2,400 tested, 99% active | shares compounds with KCNK3 inh | CHO-KCNK3 thallium flux, FluxOR fluorescence; 0% buffer, 100% carvedilol maximal block | ratio percent of control, % at 10 µM;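 active means ratio percent of control, averaged over triplicates, above buffer control mean plus 5 SD, cut at about 64% in these data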;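 further: ratio is the fluorescence rise from min to max over baseline after thallium stimulus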
KCNK3 uninduced – KCNK3 inhibitor counter-screen hit in non-induced cells; shares compounds with KCNK3 inh; non-induced KCNK3 parental cells, FluxOR thallium flux; stronger effect = lower value; thallium flux ratio (lower = more inhibition) at 10 µM; 2,400 tested, 40% active;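 active means thallium flux ratio, averaged over three wells, more than 5 SD below the buffer control mean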;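 further: host cells are CHO cells without KCNK3 induction; ratio is peak minus trough fluorescence over baseline then normalized to buffer controls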
Active calls of the source: *; i = inactive; nt = no result given. Shown are actives, neighbours in structure and some others; about 3.7% of the full set was active somewhere.

SMILES | hERG protect | KCNK3 inh | KCNQ1 inh | KCNK9 block | Kir21 block | KCNQ1 act | KCNK3 inh conf | KCNK3 uninduced
COCCCNC(=O)/C=C1\Sc2ccccc2N(Cc2ccccc2F)C1=O | -14 | i | i | i | 0.12 | i | nt | nt
CC(C)(C)OC(=O)NCCCCCc1nnc(SCC(=O)Nc2cccc(Cl)c2)o1 | -17 | -9.2* | i | i | -1.3 | i | 117* | 0.15*
COc1ccc(Br)cc1CN(C)CC(=O)NCCc1ccccc1 | -11 | -10* | i | i | -5.5* | i | 102* | i
Cc1nc(NC(=O)CC(C)C)sc1-c1csc(Nc2ccc(Cl)cc2)n1 | -20 | i | i | i | 0 | i | nt | nt
COc1ccc2c(COC(=O)[C@@H]3CCCN3S(=O)(=O)c3ccc(Cl)cc3)cc(=O)oc2c1 | nt | i | nt | nt | nt | nt | nt | nt
O=C(Nc1nc(-c2ccco2)cs1)c1ccccc1 | -17 | i | i | i | 0.71 | i | nt | nt
COCCOc1nc2c(c(=O)n(C)c(=O)n2C)n1Cc1cccc(OC)c1 | -7 | -11* | i | i | 3.1 | i | 66* | i
CCOc1ccccc1CNC(c1ccccc1)c1ccccc1 | -12 | -10* | i | i | -1.5 | i | 67* | 0.16*
COc1cccc(CNC(=O)Cc2ccc(S(=O)(=O)N3CCOCC3)s2)c1 | -14 | i | i | i | 0.81 | i | nt | nt
CCOC(=O)c1c(CSC(=N)N)n(-c2ccccc2)c2cc(Br)c(OC(C)=O)cc12 | -32 | -10* | i | i | -4.5* | i | 129* | 0.14*
COc1cc(C(=O)Nc2ccccc2N2CCCCC2)cc(OC)c1OC | -13 | -10* | i | i | 0.16 | i | 126* | 0.12*
c1ccc(-c2nc(NCCCn3ccnc3)c3ccccc3n2)cc1 | -31 | -11* | i | i | -1 | i | 100* | 0.15*
Cc1cc(NC(=O)c2cc([N+](=O)[O-])ccc2Cl)no1 | -1 | i | i | i | -1.7 | i | nt | nt
CC(C)n1c(SCC(=O)Nc2nc3c(s2)CCCC3)nc2c1c(=O)n(C)c(=O)n2C | -22 | i | i | i | -0.38 | i | nt | nt
C=CCn1c(SCC(=O)N2CC(=O)Nc3ccccc32)nc2scc(-c3cccs3)c2c1=O | -15 | -13* | i | -7.4* | 1.9 | i | 110* | i
COc1ccccc1/C=N/NC(=O)c1cc2c(ccc3ccccc32)o1 | -26 | -12* | i | i | -2.6 | i | 85* | i
O=C(Cc1ccccc1)Nc1cccc(-c2nc3ncccc3o2)c1 | -2 | -10* | i | i | -1.5 | i | 64* | i
Cc1ccc(CSc2nnc(CCCCCNC(=O)OC(C)(C)C)o2)cc1 | -8 | i | i | i | -3.1 | i | nt | nt
CC1CCN(C(=O)Cn2c3ccc(F)cc3c3nc4n(c(=O)c32)CCCS4)CC1 | -6 | i | i | i | 0.81 | i | nt | nt
CSc1ncccc1C(=O)N1CCCC(Nc2ccc(C)c(C)c2)C1 (stereo not given) | -3 | i | i | i | 0.06 | i | nt | nt
CCCOP(=O)(OCCC)C(Nc1ccc(C(C)C)cc1)c1ccc([N+](=O)[O-])cc1 (stereo not given) | -16 | -8.8* | i | i | 1.2 | i | 118* | 0.16*
COc1ccc(Cl)cc1NC(=O)CN(C)C(=O)c1cc(-c2ccncc2)nc2ccccc12 | -20 | -9.2* | i | i | -0.25 | i | 120* | 0.14*
CC1Cc2ccccc2N1S(=O)(=O)c1cccc(C(=O)NCCCO)c1 (stereo not given) | -4 | i | i | i | 0.47 | i | nt | nt
CCC(C(=O)Nc1ccccc1F)n1nc(C)c2c(C)n(-c3ccccc3)nc2c1=O (stereo not given) | -9 | -12* | i | i | -0.79 | i | 89* | i
CCCSc1nc(N2CCOCC2)c2c(c1C#N)CC(C)(C)SC2 | -10 | -9.5* | i | i | 0.39 | i | 128* | 0.12*
SMILES | hERG protect | KCNK3 inh | KCNQ1 inh | KCNK9 block | Kir21 block | KCNQ1 act | KCNK3 inh conf | KCNK3 uninduced
C=CCn1c(/N=C/c2ccc(N(C)C)cc2)nc2ccccc21 | -18 | i | i | i | -0.04 | i | nt | nt
COc1cccc2cc(CC(=O)c3cc(C)ccc3C)c(=O)oc12 | -8 | -9.6* | i | i | 0.46 | i | 82* | i
N#Cc1nc(-c2ccco2)oc1N1CCN(c2ccccc2)CC1 | -5 | -11* | i | i | -0.09 | i | 119* | i
Nc1[nH]c2cc([N+](=O)[O-])ccc2c1-c1ccccn1 | -25 | -10* | i | i | -1.1 | i | 115* | 0.14*
Cc1nnc(NC(=O)CN2CCN(Cc3ccccc3)CC2)s1 | -7 | i | i | i | 0.15 | i | nt | nt
COc1ccccc1-n1ccnc1SCC(=O)NCC1CCCO1 (stereo not given) | -6 | i | i | i | -1.9 | i | nt | nt
COCCOC(=O)C1=C(C)N=C2SCCC(=O)N2C1c1cccc(Br)c1 (stereo not given) | -14 | -9.3* | i | i | -2 | i | 112* | i
CCc1ccc(-n2cnc3cc(C(=O)NCC(OC)OC)ccc32)cc1 | -4 | i | i | i | 0.68 | i | nt | nt
CCOC(=O)C1=CNS(=O)(=O)NC1c1ccc(Br)cc1F (stereo not given) | nt | i | nt | nt | nt | nt | nt | nt
O=C(CN1N=C(c2ccccc2)CCC1=O)NCc1ccco1 | -6 | nt | i | i | -0.76 | i | nt | nt
COC(=O)c1sc(NC(=O)COc2cccnc2[N+](=O)[O-])c(C(=O)OC)c1C | nt | i | nt | nt | nt | nt | nt | nt
O=C(c1ccc(-c2ccccc2)cc1)N1CCN(c2ccccc2F)CC1 | -9 | -9.2* | i | i | 0.93 | i | 108* | i
O=C(Nc1ccccc1Cl)N1CCCN(c2nc(-c3ccccc3)ns2)CC1 | -11 | -12* | i | -7* | -0.06 | i | 112* | i
